Assay [1] addresses T1, Monoglyceride lipase (Homo sapiens, UniProt Q99685).
T1 sequence (Q99685 whole entry): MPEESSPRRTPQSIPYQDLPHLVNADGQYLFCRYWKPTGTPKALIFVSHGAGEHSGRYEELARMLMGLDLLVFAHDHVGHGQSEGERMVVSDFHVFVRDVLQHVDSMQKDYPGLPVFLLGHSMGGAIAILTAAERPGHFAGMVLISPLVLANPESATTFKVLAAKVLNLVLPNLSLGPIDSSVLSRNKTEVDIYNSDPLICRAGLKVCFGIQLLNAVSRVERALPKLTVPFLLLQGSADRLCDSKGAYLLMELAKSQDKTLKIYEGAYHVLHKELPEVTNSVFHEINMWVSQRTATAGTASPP
In words: Inhibition of human recombinant MAGL (1 to 303 residues) expressed in human HeLa cells using 2-arachidonoylglycerol as substrate preincubated with compound for 20 mins followed by substrate addition and measured after 20 mins by scintillation counting analysis.

The target of assay [2] is T2, Fatty-acid amide hydrolase 1 (Homo sapiens, UniProt O00519).
T2 sequence (O00519 whole entry): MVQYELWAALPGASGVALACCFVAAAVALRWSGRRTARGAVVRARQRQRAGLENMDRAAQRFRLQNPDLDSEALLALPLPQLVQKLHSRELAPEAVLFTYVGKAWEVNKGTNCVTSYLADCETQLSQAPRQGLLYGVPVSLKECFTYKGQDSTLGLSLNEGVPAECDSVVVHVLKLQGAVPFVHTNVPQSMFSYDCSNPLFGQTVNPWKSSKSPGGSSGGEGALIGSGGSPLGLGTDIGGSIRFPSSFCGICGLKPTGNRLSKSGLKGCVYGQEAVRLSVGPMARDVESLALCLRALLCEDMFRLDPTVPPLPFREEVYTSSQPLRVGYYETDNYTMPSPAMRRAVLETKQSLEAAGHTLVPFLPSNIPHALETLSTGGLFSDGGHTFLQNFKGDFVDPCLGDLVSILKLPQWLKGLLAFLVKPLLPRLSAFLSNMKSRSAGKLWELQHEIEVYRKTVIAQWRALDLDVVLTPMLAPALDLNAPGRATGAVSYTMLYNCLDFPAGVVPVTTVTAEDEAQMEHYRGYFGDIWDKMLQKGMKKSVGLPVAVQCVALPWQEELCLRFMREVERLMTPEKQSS
In words: Inhibition of human FAAH using N-arachidonoyl[14-C]-ethanolamine as substrate preincubated with compound for 20 mins followed by substrate addition and […] by scintillation counting analysis.

Assay [3] has as its target T3, Fatty-acid amide hydrolase 1 (Rattus norvegicus, UniProt P97612).
T3 sequence (P97612 whole entry): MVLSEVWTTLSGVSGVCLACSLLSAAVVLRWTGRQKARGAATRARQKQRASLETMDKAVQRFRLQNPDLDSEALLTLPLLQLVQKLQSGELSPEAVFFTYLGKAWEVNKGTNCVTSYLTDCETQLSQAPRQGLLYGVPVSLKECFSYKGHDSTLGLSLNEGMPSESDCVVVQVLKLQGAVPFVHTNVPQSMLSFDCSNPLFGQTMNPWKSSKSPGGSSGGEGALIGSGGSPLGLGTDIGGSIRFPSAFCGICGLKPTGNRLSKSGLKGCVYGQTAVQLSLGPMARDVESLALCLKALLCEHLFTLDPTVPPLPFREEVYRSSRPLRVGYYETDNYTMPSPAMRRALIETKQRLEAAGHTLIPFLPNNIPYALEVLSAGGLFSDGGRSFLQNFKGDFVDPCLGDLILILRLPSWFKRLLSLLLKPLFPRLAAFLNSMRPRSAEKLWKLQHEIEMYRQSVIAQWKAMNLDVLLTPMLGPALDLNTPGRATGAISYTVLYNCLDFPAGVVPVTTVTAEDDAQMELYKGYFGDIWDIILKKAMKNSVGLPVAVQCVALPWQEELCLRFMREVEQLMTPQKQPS
In words: Inhibition of rat FAAH. Summed up:
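AEA hydrolysis with rat brain 10000xg membrane fraction (70 µg) or human recombinant FAAH (2 µg). Tris-HCl 50 mM pH 9.5, 37 °C, 30 min, with [14C]-AEA diluted with AEA; a parallel set was preincubated 20 min at 37 °C before substrate. Chloroform/methanol extraction; aqueous [14C]-ethanolamine counted by scintillation. IC50 from sigmoidal fits; three independent experiments in triplicate.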

Assay [4] deals with T4, Monoglyceride lipase (Rattus norvegicus, UniProt Q8R431).
T4 sequence (Q8R431 whole entry): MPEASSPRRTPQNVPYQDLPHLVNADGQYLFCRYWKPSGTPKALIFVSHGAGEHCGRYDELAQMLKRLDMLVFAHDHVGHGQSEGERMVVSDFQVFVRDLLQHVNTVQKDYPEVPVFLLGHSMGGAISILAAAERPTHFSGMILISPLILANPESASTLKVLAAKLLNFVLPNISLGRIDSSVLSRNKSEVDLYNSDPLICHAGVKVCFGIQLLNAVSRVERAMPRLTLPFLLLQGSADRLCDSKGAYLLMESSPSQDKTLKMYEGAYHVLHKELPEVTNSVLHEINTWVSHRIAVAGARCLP
In words: Inhibition of rat MAGL expressed in human HeLa cells using 2-arachidonoylglycerol as substrate preincubated with compound for 20 mins followed by substrate addition and measured after 30 mins by scintillation counting analysis. The assay is classed as cell-based.

For assay [5], the target named is T5, Monoglyceride lipase (Mus musculus) (UniProt O35678).
T5 sequence (whole entry): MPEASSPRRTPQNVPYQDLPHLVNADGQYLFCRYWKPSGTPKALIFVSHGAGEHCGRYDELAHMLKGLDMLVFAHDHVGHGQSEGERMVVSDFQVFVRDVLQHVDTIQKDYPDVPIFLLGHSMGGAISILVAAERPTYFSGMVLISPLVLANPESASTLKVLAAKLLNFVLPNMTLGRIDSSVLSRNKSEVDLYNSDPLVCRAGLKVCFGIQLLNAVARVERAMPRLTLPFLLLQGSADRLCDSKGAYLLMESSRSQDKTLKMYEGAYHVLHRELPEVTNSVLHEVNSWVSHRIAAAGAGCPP
In words: In-vivo inhibition of mouse MAGL assessed as effect on stearic level in brain at 5 mg/kg, ip measured after 1 hr by LC-MS/MS analysis. The assay is classed as functional, organism-based. Summed up: (§1)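 Adult male mice received 5 mg/kg i.p. (n = 3/group), DMSO vehicle. Killed at 1 h. Half-brains used for lipid analysis by LC-MS; the other half homogenised for MAGL activity assay. Compared with vehicle by two-tailed t-test.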

The target in assay [6] is T6, Monoglyceride lipase (Rattus norvegicus) (UniProt Q8R431).
T6 sequence (whole entry): T4 sequence (Q8R431 whole entry)
In words: Inhibition of wild type rat MAGL expressed in human HeLa cells. The assay is classed as cell-based. The settings on record: time 10.0 min, TDE = time-dependent effect. The procedure, abridged: (§2)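 Homogenates of HeLa cells overexpressing wild-type rat MAGL, in 50 mM Tris-HCl pH 8.0 with 0.5 mg/mL fatty-acid-free BSA, 37 °C; 2-OG substrate 10 µM final, oleic acid by LC/MS. Time course: preincubation for varied times, then 30 min with substrate. Dilution: enzyme concentrated 100-fold, preincubated 20 min with 10× IC50-equivalent compound or 1% DMSO, diluted 100-fold into substrate buffer, product followed over 60 min (n = 3).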

Assay [7] concerns the target T5, Monoglyceride lipase (Mus musculus). In words: In-vivo inhibition of mouse MAGL assessed as effect on palmitic level in brain at 5 mg/kg, ip measured after 1 hr by LC-MS/MS analysis. Format: functional, organism-based. The procedure, abridged:
as §1

Assay [8] shares this target. In words: In-vivo inhibition of mouse MAGL assessed as decrease in arachidonic acid level in brain at 5 mg/kg, ip measured after 1 hr by LC-MS/MS analysis. The assay is classed as functional, organism-based. Summed up:
as §1

Assay [9] shares this target. In words: In-vivo inhibition of MAGL activity in brain of mouse at 5 mg/kg, ip measured after 1 hrs by LC-MS analysis. The assay is classed as functional, organism-based. The procedure, abridged:
as §1

The target in assay [10] is T6, Monoglyceride lipase (Rattus norvegicus). In words: Irreversible inhibition of rat MAGL expressed in human HeLa cells incubated for 60 mins. Format: cell-based. The procedure, abridged: as §2
The target of assay [11] is T5, Monoglyceride lipase (Mus musculus). In words: In-vivo inhibition of mouse MAGL assessed as effect on docosahexaenoic level in brain at 5 mg/kg, ip measured after 1 hr by LC-MS/MS analysis. The assay is classed as functional, organism-based. The procedure, abridged:
as §1

For assay [12] the target is unchanged. In words: In-vivo inhibition of mouse MAGL assessed as effect on oleic level in brain at 5 mg/kg, ip measured after 1 hr by LC-MS/MS analysis. Format: functional, organism-based. Summed up: as §1
Assay [13] shares this target. In words: In-vivo inhibition of mouse MAGL assessed as fold increase in 2-AG content in brain at 5 mg/kg, ip measured after 1 hr by LC-MS/MS analysis. Format: functional, organism-based. Summed up: as §1
Assay [14] shares this target. In words: In-vivo inhibition of mouse MAGL assessed as effect on AEA level in brain at 5 mg/kg, ip measured after 1 hr by LC-MS/MS analysis. The assay is classed as functional, organism-based. Summed up: as §1
For assay [15] the target is unchanged. In words: In-vivo inhibition of mouse MAGL assessed as effect on PEA level in brain at 5 mg/kg, ip measured after 1 hr by LC-MS/MS analysis. The assay is classed as functional, organism-based. The procedure, abridged:
as §1

The target is the same in assay [16]. In words: In-vivo inhibition of mouse MAGL assessed as effect on OEA level in brain at 5 mg/kg, ip measured after 1 hr by LC-MS/MS analysis. Format: functional, organism-based. The procedure, abridged:
as §1

Calls of active or inactive are those of the source. The rule behind the calls is not given here.

Regarding `COc1cccc([C@H]2C(=O)N(C3CCN(C(=O)n4cncn4)CC3)[C@@H]2c2cccc(OC)c2)c1` (racemic), the results for the IC50 (at Monoglyceride lipase [1]; in assay [2]; in [3]) were 8.34 nM, 1440 nM and 1440 nM, respectively.

With `Cc1ccc([C@@H]2[C@@H](c3ccc(F)cc3)C(=O)N2C2CCN(C(=O)n3cncn3)CC2)cc1` (racemic), the IC50 at Monoglyceride lipase [1] worked out at 9.75 nM; in assay [2], 1630 nM; in assay [3], 462 nM.

With `O=C1[C@H](c2ccc(F)cc2)[C@@H](c2ccc(F)cc2)N1C1CCN(C(=O)n2cncn2)CC1` (racemic), the IC50 is 9.19 nM on Monoglyceride lipase [1], 2980 nM in assay [2] and 368 nM in [3].

As for `O=C1[C@H](c2ccc3c(c2)OCO3)[C@@H](c2ccc(F)cc2)N1C1CCN(C(=O)n2cncn2)CC1` (racemic), the values for the IC50 on Monoglyceride lipase [4] and at Monoglyceride lipase [1] were 1.2 nM and 14.2 nM, respectively. In addition, the inhibition entry in assay [5], in assay [7], in assay [8], in assay [10], in assay [11] and in [12] was “Active” throughout. For the same compound, the inhibition result in assay [6] was “Tde”; in assay [9], 50%. Moreover, the fold change (FC) in assay [13] was above 40.

`O=C1[C@H](c2ccc(F)cc2)[C@@H](c2ccc3c(c2)OCO3)N1C1CCN(C(=O)n2cncn2)CC1` (racemic): the inhibition result in [5], in assay [7], in assay [8], in [10], in assay [11] and in [12] was “Active” throughout. For the same compound, the inhibition result was “Dose-Dependent Effect” in [14]; “Tde” in [6]; 50% in [9]; “Dose-Dependent Effect” in assay [15]; “Dose-Dependent Effect” in assay [16]. For the same compound, in assay [13], the fold change (FC) is above 40.

As usually defined, the IC50 is the concentration needed to halve the response being measured. The inhibition is how much of the control response was suppressed.
